Laboratory results as given in ChEMBL document CHEMBL3351736, “A promising camptothecin derivative: Semisynthesis, antitumor activity and intestinal permeability” (Eur J Med Chem, 2014).
The source made the active and inactive calls. The calls are words filed in the database; no cut-off is given here.

Assays:
[1] = Effective permeability in Wistar rat small intestine at 50 uM measured after 5 mins in every 5 min interval up to 30 mins; type: ADME, tissue-based; conditions: not told, read-out: Peff
Procedure, shortened: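 In situ intestinal perfusion in male Wistar rats fasted 2 h with water allowed. Anaesthesia with diazepam (1.67 mg/kg), ketamine (50 mg/kg) and atropine (1 mg/kg); animals kept at 37 °C. Perfusate sampled every 5 min from 5 to 30 min; absorption rate constant and Peff derived.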

[2] = Effective permeability from apical to basolateral side in human Caco2 cells at 50 uM after 15 to 90 mins by HPLC analysis; type: ADME, cell-based; conditions: Caco-2, read-out: Peff
Procedure, shortened: (§1)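 Caco-2 monolayers grown 19-22 days on polycarbonate transwell inserts (4.2 cm², 0.4 µm pore) at 37 °C, 5% CO2; TEER checked before and after each run. Compound added to donor side at 37 °C, 50 rpm. Receiver sampled at 15, 30, 60 and 90 min; donor sampled at start and end. HPLC analysis. Sodium azide, when used, placed on both sides. Three independent experiments.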

Small intestine = test: Effective permeability in Wistar rat small intestine assessed as absorption rate coefficient at 50 uM measured after 5 mins in every 5 min interval up to 30 mins; type: ADME, tissue-based
Procedure, shortened: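 Male Wistar rats fasted 2 h with water available, then anaesthetised with diazepam (1.67 mg/kg), ketamine (50 mg/kg) and atropine (1 mg/kg) and kept at 37°C on a heated surface. In situ intestinal perfusion. Perfusate sampled from 5 min at 5 min intervals up to 30 min. Absorption rate constant (Ka) and Peff derived.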

Caco-2 [3] = test: Induction of apoptosis in human Caco2 cells assessed as necrotic cells at 0.5 uM after 48 hrs by Annexin V/propidium iodide staining-based flow cytometric analysis (reference value: 0.41 +/- 0.02%); type: functional
A-375 [4] = test: Induction of apoptosis in human A375 cells assessed as p53 phosphorylation at Ser15 by Western blotting analysis; type: functional, cell-based
Procedure, shortened: (§2)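 Cells treated 24 h. About 10^6 cells lysed on ice 15 min in Hepes pH 7.4/Triton X-100 buffer with phosphatase and protease inhibitors, then spun 13,000 × g. 30 µg protein run on 12% SDS-PAGE and blotted to nitrocellulose. Primary anti-phospho-p53 (Ser15) and anti-p53 at 1:1000 for 2 h at room temperature, then HRP secondary and ECL densitometry. Results referred to untreated control.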

Caco-2 [5] = test: Induction of apoptosis in human Caco2 cells assessed as vital cells at 0.5 uM after 48 hrs by Annexin V/propidium iodide staining-based flow cytometric analysis (reference value: 96.67 +/- 1.02%); type: functional
HeLa [6] = test: Induction of apoptosis in human HeLa cells assessed as inhibition of DNA synthesis at 0.8 to 1.6 uM after 24 hrs by BrdU staining-based ELISA; type: functional, cell-based
Procedure, shortened: (§3)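 BrdU colorimetric cell proliferation ELISA. Cells seeded at 25,000 per well, compounds added 24 h after seeding and incubated 24 h. Cells fixed and the immunoassay run per kit. Absorbance read at 370-492 nm over 3 intervals of 5 min; absorbance difference proportional to BrdU incorporation. Mean of three separate experiments in triplicate, compared with untreated control.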

Caco-2 [7] = test: Induction of apoptosis in human Caco2 cells assessed as vital cells at 0.5 uM after 24 hrs by Annexin V/propidium iodide staining-based flow cytometric analysis (reference value: 96.67 +/- 1.02%); type: functional
MDA-MB-231 [8] = test: Induction of apoptosis in human MDA-MB-231 cells assessed as p53 phosphorylation at Ser15 by Western blotting analysis; type: functional, cell-based; procedure, shortened: as §2
HeLa [9] = test: Induction of apoptosis in human HeLa cells assessed as p53 phosphorylation at Ser15 by Western blotting analysis; type: functional, cell-based; procedure, shortened: as §2
Caco-2 [10] = test: Induction of apoptosis in human Caco2 cells assessed as vital cells at 0.05 uM after 24 hrs by Annexin V/propidium iodide staining-based flow cytometric analysis (reference value: 96.67 +/- 1.02%); type: functional
MDA-MB-231 [11] = test: Cytotoxicity against human MDA-MB-231 cells after 24 hrs by MTT assay; type: functional, cell-based; conditions: MDA-MB-231, 24 h
Procedure, shortened: (§4)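 Cells seeded at 25000 per well and held 24 h at 37 °C in 5% CO2. Medium was then renewed and compounds added at increasing concentrations (DMSO 0.1%, or water for topotecan) for 24 h. MTT solution (5 mg/mL) was added for 3 h at 37 °C, then absorbance read at 570 nm, corrected at 630 nm. IC50 in µM.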

A-375 [12] = test: Induction of apoptosis in human A375 cells assessed as inhibition of DNA synthesis at 0.8 to 1.6 uM after 24 hrs by BrdU staining-based ELISA; type: functional, cell-based; procedure, shortened: as §3
[13] = Cytotoxicity against human Caco2 cells after 24 hrs by MTT assay; type: functional, cell-based; conditions: Caco-2, 24 h
Jurkat = test: Cytotoxicity against human Jurkat cells after 24 hrs by MTT assay; type: functional, cell-based; procedure, shortened: as §4
Caco-2 [14] = test: Induction of apoptosis in human Caco2 cells assessed as late apoptotic cells at 0.05 uM after 24 hrs by Annexin V/propidium iodide staining-based flow cytometric analysis (reference value: 2.20 +/- 0.77%); type: functional
[15] = Permeability from apical to basolateral side in human Caco2 cells at 5 to 50 uM after 15 to 90 mins by HPLC analysis; type: ADME, cell-based; conditions: caco-2, 50 µM; procedure, shortened: as §1
Caco-2 [16] = test: Induction of apoptosis in human Caco2 cells assessed as vital cells at 0.05 uM after 48 hrs by Annexin V/propidium iodide staining-based flow cytometric analysis (reference value: 96.67 +/- 1.02%); type: functional
Caco-2 [17] = test: Induction of apoptosis in human Caco2 cells assessed as early apoptotic cells at 0.05 uM after 24 hrs by Annexin V/propidium iodide staining-based flow cytometric analysis (reference value: 0.72 +/- 0.03%); type: functional
[18] = Permeability from basolateral to apical side in human Caco2 cells at 5 to 50 uM after 15 to 90 mins by HPLC analysis; type: ADME, cell-based; conditions: caco-2, 50 µM; procedure, shortened: as §1
Caco-2 [19] = test: Induction of apoptosis in human Caco2 cells assessed as late apoptotic cells at 0.05 uM after 48 hrs by Annexin V/propidium iodide staining-based flow cytometric analysis (reference value: 2.20 +/- 0.77%); type: functional
Caco-2 [20] = test: Induction of apoptosis in human Caco2 cells assessed as early apoptotic cells at 0.05 uM after 48 hrs by Annexin V/propidium iodide staining-based flow cytometric analysis (reference value: 0.72 +/- 0.03%); type: functional
HeLa [21] = test: Cytotoxicity against human HeLa cells after 24 hrs by MTT assay; type: functional, cell-based; procedure, shortened: as §4
Caco-2 [22] = test: Induction of apoptosis in human Caco2 cells assessed as late apoptotic cells at 0.5 uM after 48 hrs by Annexin V/propidium iodide staining-based flow cytometric analysis (reference value: 2.20 +/- 0.77%); type: functional
Caco-2 [23] = test: Induction of apoptosis in human Caco2 cells assessed as necrotic cells at 0.5 uM after 24 hrs by Annexin V/propidium iodide staining-based flow cytometric analysis (reference value: 0.41 +/- 0.02%); type: functional
Caco-2 [24] = test: Induction of apoptosis in human Caco2 cells assessed as necrotic cells at 0.05 uM after 24 hrs by Annexin V/propidium iodide staining-based flow cytometric analysis (reference value: 0.41 +/- 0.02%); type: functional
A-375 [25] = test: Cytotoxicity against human A375 cells after 24 hrs by MTT assay; type: functional, cell-based; conditions: A-375, 24 h; procedure, shortened: as §4
Caco-2 [26] = test: Induction of apoptosis in human Caco2 cells assessed as early apoptotic cells at 0.5 uM after 24 hrs by Annexin V/propidium iodide staining-based flow cytometric analysis (reference value: 0.72 +/- 0.03%); type: functional
MDA-MB-231 [27] = test: Induction of apoptosis in human MDA-MB-231 cells assessed as inhibition of DNA synthesis at 0.8 to 1.6 uM after 24 hrs by BrdU staining-based ELISA; type: functional, cell-based; procedure, shortened: as §3
Caco-2 [28] = test: Induction of apoptosis in human Caco2 cells assessed as early apoptotic cells at 0.5 uM after 48 hrs by Annexin V/propidium iodide staining-based flow cytometric analysis (reference value: 0.72 +/- 0.03%); type: functional
Caco-2 [29] = test: Induction of apoptosis in human Caco2 cells assessed as late apoptotic cells at 0.5 uM after 24 hrs by Annexin V/propidium iodide staining-based flow cytometric analysis (reference value: 2.20 +/- 0.77%); type: functional
Caco-2 [30] = test: Induction of apoptosis in human Caco2 cells assessed as necrotic cells at 0.05 uM after 48 hrs by Annexin V/propidium iodide staining-based flow cytometric analysis (reference value: 0.41 +/- 0.02%); type: functional
[31] = Effective permeability from basolateral to apical side in human Caco2 cells at 50 uM after 15 to 90 mins by HPLC analysis; type: ADME, cell-based; conditions: Caco-2, read-out: Peff; procedure, shortened: as §1
[32] = Effective permeability from apical to basolateral side in human Caco2 cells at 50 uM after 15 to 90 mins by HPLC analysis in presence of sodium azide; type: ADME, cell-based; conditions: Caco-2, with sodium azide, read-out: Peff; procedure, shortened: as §1
Homo sapiens = species: Homo sapiens; test: Activity at Pgp transporter (unknown origin)
[33] = Effective permeability from basolateral to apical side in human Caco2 cells at 50 uM after 15 to 90 mins by HPLC analysis in presence of sodium azide; type: ADME, cell-based; conditions: Caco-2, with sodium azide, read-out: Peff; procedure, shortened: as §1
A-375 [34] = test: Induction of apoptosis in human A375 cells assessed as inhibition of DNA synthesis after 24 hrs by BrdU staining-based ELISA; type: functional, cell-based
Procedure, shortened: (§5)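 Cells seeded at 25,000/well; compounds added 24 h after seeding at a range of concentrations and incubated 24 h. Cells fixed, then colorimetric BrdU-incorporation ELISA. Absorbance read at 370-492 nm over 3 intervals of 5 min. Mean of three separate experiments with triplicate samples.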

MDA-MB-231 [35] = test: Induction of apoptosis in human MDA-MB-231 cells assessed as inhibition of DNA synthesis after 24 hrs by BrdU staining-based ELISA; type: functional, cell-based; procedure, shortened: as §5
HeLa [36] = test: Induction of apoptosis in human HeLa cells assessed as inhibition of DNA synthesis after 24 hrs by BrdU staining-based ELISA; type: functional, cell-based; procedure, shortened: as §5

Compound	Papp at 5 min, 50 µM [1]	Papp A→B at 50 µM [2]	Ka (Small intestine)	Activity (Caco-2 [3])	Activity (A-375 [4])	Activity (Caco-2 [5])	Activity (HeLa [6])	Activity (Caco-2 [7])	Activity (MDA-MB-231 [8])	Activity (HeLa [9])	Activity (Caco-2 [10])	IC50 (MDA-MB-231 [11])	Activity (A-375 [12])	IC50 [13]	IC50 (Jurkat)	Activity (Caco-2 [14])	permeability [15]	IC50 (HeLa [21])	IC50 (A-375 [25])	Activity (MDA-MB-231 [27])	other results
COCCc1ccc(OCC(O)CNC(C)C)cc1 (centres undefined) [METOPROLOL]	55.3 ×10⁻⁶ cm/s	23 ×10⁻⁶ cm/s	2.3 h⁻¹	–	–	–	–	–	–	–	–	–	–	–	–	–	–	–	–	–	–
CC[C@@]1(O)C(=O)OCc2c1cc1n(c2=O)Cc2cc3ccccc3nc2-1 [CAMPTOTHECIN]	74.8 ×10⁻⁶ cm/s	7.88 ×10⁻⁶ cm/s	3.02 h⁻¹	2.76%	Active	36.98%	Active	81.62%	Active	inactive	83.26%	342 nM	Active	131 nM	110 nM	1.4%	permeable	420 nM	187 nM	Active	Activity (Caco-2 [16]): 51.12%; Activity (Caco-2 [17]): 15.22%; permeability [18]: permeable; Activity (Caco-2 [19]): 41.38%; Activity (Caco-2 [20]): 3.18%; Activity (Caco-2 [22]): 56.16%; Activity (Caco-2 [23]): 3.04%; Activity (Caco-2 [24]): 0.12%; Activity (Caco-2 [26]): 1.64%; Activity (Caco-2 [28]): 4.1%; Activity (Caco-2 [29]): 13.7%; Activity (Caco-2 [30]): 4.32%
CC[C@@]1(O)C(=O)OCc2c1cc1n(c2=O)Cc2cc3c4c(ccc3nc2-1)OCOC4	93.8 ×10⁻⁶ cm/s	10 ×10⁻⁶ cm/s	3.78 h⁻¹	3.2%	Active	37.04%	Active	47.78%	Active	inactive	61.56%	476 nM	Active	104 nM	124 nM	24.72%	permeable	345 nM	186 nM	Active	Papp B→A at 50 µM [31]: 9.84 ×10⁻⁶ cm/s; Papp A→B at 50 µM [32]: 8.05 ×10⁻⁶ cm/s; Activity (Homo sapiens): inactive; Activity (Caco-2 [16]): 57%; Activity (Caco-2 [17]): 11.8%; Papp B→A at 50 µM [33]: 9.73 ×10⁻⁶ cm/s; permeability [18]: permeable; Activity (Caco-2 [19]): 33.54%; Activity (Caco-2 [20]): 3.56%; Activity (Caco-2 [22]): 56.08%; Activity (Caco-2 [23]): 1.18%; Activity (Caco-2 [24]): 1.92%; Activity (Caco-2 [26]): 8.16%; Activity (Caco-2 [28]): 3.68%; Activity (Caco-2 [29]): 42.88%; Activity (Caco-2 [30]): 5.9%
CC[C@@]1(O)C(=O)OCc2c1cc1n(c2=O)Cc2cc3c([N+](=O)[O-])cccc3nc2-1 [RUBITECAN]	–	–	–	–	Active	–	Active	–	Active	inactive	–	479 nM	Active	–	128 nM	–	–	343 nM	138 nM	Active	inhibition (A-375 [34]): Dose-dependent effect; inhibition (MDA-MB-231 [35]): Dose-dependent effect; inhibition (HeLa [36]): Dose-dependent effect
